Values after ≈ are worked out from the molar mass of the structure shown. Active and inactive are the calls of the source. The calls are words filed in the database; no cut-off is given here.
How the values were obtained:
[1] = tested on: HL-60; assay: Induction of cell differentiation of human HL60 cells at 4 ug/mL after 4 days by non-specific esterase determination; assay type: functional, cell-based; conditions: for % differentiation: HL-60, 96 h
Outline: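 HL-60 cells kept in RPMI 1640 with 10% fetal calf serum and penicillin/streptomycin at 37 °C, 5% CO2. Cells at 1.2 × 10^5 cells/mL, preincubated 18 h, then added to compounds in DMSO (final 0.1% v/v). After 4 days, α-naphthyl acetate esterase was stained cytochemically, ≥200 cells counted microscopically in duplicate, and the % differentiated cells recorded.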

[2] = tested on: Col2; assay: Antiproliferative activity against human Col2 cells after 3 days by sulforhodamine B assay; assay type: functional, cell-based; conditions: for IC50: Col2, 72 h
Outline: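 Col2 human colon cancer cells grown in MEME with 10% NEAA, antibiotic-antimycotic and 10% FBS at 37 °C, 5% CO2. Exponentially growing cells were added to wells containing compounds in DMSO and grown 3 days. Cells were then TCA-fixed and stained with 0.4% SRB in 1% acetic acid, and the dye was solubilized in 0.1 M Tris. Absorbance read at 515 nm; % growth calculated against day-0 and DMSO-control absorbances.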

[3] = Inhibition of 7,12-dimethylbenz[a]anthracene-induced preneoplastic lesions in a BALB/c mouse mammary gland culture at 10 ug/mL treated for 10 days before DMBA-challenge measured after 14 days; assay type: functional, tissue-based
Outline: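 BALB/c female mice were primed 9 days with estradiol (1 µg) and progesterone (1 mg). Second thoracic mammary glands were cultured 10 days at 37 °C in 95% O2/5% CO2 in Waymouth's 752/1 MB medium with insulin, prolactin, aldosterone and hydrocortisone. DMBA 2 µg/mL was given at 72–96 h and compounds on days 1–10. Glands then regressed 14 days with insulin only and were scored for lesion incidence. % inhibition is relative to the DMBA control.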

Structure (SMILES)	Activity [1]	Activity [2]	% differentiation [1] [%]	IC50 [2] [µg/mL]	% inhibition [3] [%]
C=C1C(=O)O[C@@H]2C[C@H](C)[C@@]3(O)CC[C@@](C)(C[C@@H](OC(=O)C(C)C)[C@@H]12)O3	inactive	inactive			
C=C1C(=O)O[C@@H]2C[C@H](C)[C@]3(O)O[C@@](C)(C[C@H]3O)C[C@@H](OC(=O)C(C)C)[C@@H]12			< 10	> 20	
COC(=O)/C=C/[C@@H]1CC[C@@]2(C)CC[C@@H](OC(C)=O)[C@@](C)(O)[C@@H]2C1			< 10	> 20	
C=C1C(=O)O[C@@H]2/C=C(/C)C(=O)/C=C/[C@](C)(O)C[C@@H](OC(=O)C(C)C)[C@@H]12 [TAGITININ C]			20	0.7 (≈ 2.01 µM)	44.4
C=C(C(=O)OC)[C@@H]1CC[C@@]2(C)CC[C@@H](OC(C)=O)[C@@](C)(O)[C@@H]2C1	inactive	inactive			
C=C1C(=O)O[C@@H]2/C=C(/C)C(=O)[C@@H]3O[C@H]3[C@](C)(O)C[C@@H](OC(=O)C(C)C)[C@@H]12			< 10	1.7 (≈ 4.67 µM)	44.4
C=C1C(=O)O[C@@H]2C[C@H](C)[C@@]3(O)C[C@H](O)[C@@](C)(C[C@@H](OC(=O)C(C)C)[C@@H]12)O3	inactive	inactive			
C=C1C(=O)O[C@H]2[C@H]1[C@H](OC(=O)C(C)C)C[C@@](C)(O)[C@@H]1CC(=O)[C@@](C)(O)[C@H]21			32.4	18.9 (≈ 51.6 µM)	48.7
C=C1C(=O)O[C@H]2[C@H]1[C@H](OC(=O)C(C)C)C[C@@]1(C)[C@H](O)C[C@H](OC(C)=O)[C@@](C)(O)[C@H]21 [TITHOFOLINOLIDE]			37.4	> 20	40.2
C=C1C(=O)O[C@H]2[C@H]1[C@H](OC(=O)C(C)C)C[C@@]1(C)[C@H](O)C[C@H](OC(C)=O)C(=C)[C@H]21			33.9	5.9 (≈ 15 µM)	63

From ChEMBL document CHEMBL1148122, “Sesquiterpenoids from Tithonia diversifolia with potential cancer chemopreventive activity” (J Nat Prod, 2002)
